Legend:
Conditions in all cases: isolated protein; call rule not given here
Albumin [1] = target: T1, Albumin (Homo sapiens, UniProt P02768); assay: Binding affinity to human serum albumin assessed as Stem-Volmer quenching constant at 305K by fluorescence spectroscopy; assay type: ADME
In short: (§1)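 Fatty-acid-free HSA, 1.5 × 10^-6 M in 0.1 M Tris-HCl pH 7.4 with 0.1 M NaCl, titrated with ligand from ethanol stock. Each addition equilibrated 5 min. Emission recorded 300–450 nm with excitation at 280 nm, at 300, 305 and 310 K. Constants taken from the linear low-concentration region of Stern-Volmer F0/F plots.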

Albumin [2] = target: T1, Albumin; assay: Binding affinity to human serum albumin assessed as quenching constant at 310K by fluorescence spectroscopy; assay type: ADME; in short: as §1
Albumin [3] = target: T1, Albumin; assay: Binding affinity to human serum albumin assessed as quenching constant at 300K by fluorescence spectroscopy; assay type: ADME; in short: as §1
Albumin [4] = target: T1, Albumin; assay: Binding affinity to human serum albumin assessed as free energy change at 305K by thermodynamic analysis
Albumin [5] = target: T1, Albumin; assay: Binding affinity to human serum albumin assessed as induction of protein conformational changes by synchronous fluorescence spectroscopy
Albumin [6] = target: T1, Albumin; assay: Binding affinity to human serum albumin by UV-vis spectrophotometry; assay type: ADME
In short: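 UV-vis absorption titration at room temperature in a 10 mm quartz cuvette. HSA was held at 1.5 × 10^-6 M while ligand was varied 0–18 × 10^-6 M, and absorbance change at 280 nm was followed. Spectra of ligand alone at 1.5 × 10^-6 M were also recorded.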

Albumin [7] = target: T1, Albumin; assay: Binding affinity to human serum albumin assessed as enthalpy change at 300K by thermodynamic analysis; assay type: ADME
In short: (§2)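 Fatty-acid-free HSA, 1.5 × 10^-6 M in 0.1 M Tris-HCl pH 7.4 / 0.1 M NaCl, was titrated with ligand from ethanol stock and equilibrated 5 min per addition. Emission was read 300–450 nm (excitation 280 nm) at 300, 305 and 310 K. Binding constants came from the quenching data across these temperatures, and thermodynamic parameters from their temperature dependence.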

Albumin [8] = target: T1, Albumin; assay: Binding affinity to human serum albumin assessed as free energy change at 310K by thermodynamic analysis
Albumin [9] = target: T1, Albumin; assay: Binding affinity to human serum albumin assessed as Stem-Volmer quenching constant at 310K by fluorescence spectroscopy; assay type: ADME; in short: as §1
Albumin [10] = target: T1, Albumin; assay: Binding affinity to human serum albumin assessed as quenching constant at 305K by fluorescence spectroscopy; assay type: ADME; in short: as §1
Albumin [11] = target: T1, Albumin; assay: Binding affinity to human serum albumin assessed as binding constant at 300K by Stem-Volmer plot; assay type: ADME; in short: as §2
Albumin [12] = target: T1, Albumin; assay: Binding affinity to human serum albumin assessed as induction of protein conformational changes by measuring reduction in intensity along with blue shift in peak 1 by three-dimensional fluorescence spectroscopy; design: scale not given: the % may be the effect or the level left
In short: (§3)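 3-D fluorescence of HSA at 1.5 × 10^-6 M, alone and with ligand at a 2:1 ligand/HSA molar ratio, in Tris-HCl pH 7.4 buffer. Excitation scanned 200–480 nm in 10 nm steps, with emission recorded 220–500 nm. Changes in intensity and position of peak 1 were compared.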

Albumin [13] = target: T1, Albumin; assay: Binding affinity to human serum albumin assessed as binding constant at 310K by Stem-Volmer plot; assay type: ADME; in short: as §2
Albumin [14] = target: T1, Albumin; assay: Binding affinity to human serum albumin assessed as Stem-Volmer quenching constant at 300K by fluorescence spectroscopy; assay type: ADME; in short: as §1
Albumin [15] = target: T1, Albumin; assay: Binding affinity to human serum albumin assessed as free energy change at 300K by thermodynamic analysis
Albumin [16] = target: T1, Albumin; assay: Binding affinity to human serum albumin assessed as binding constant at 305K by Stem-Volmer plot; assay type: ADME; in short: as §2
Albumin [17] = target: T1, Albumin; assay: Binding affinity to human serum albumin assessed as induction of protein conformational changes by measuring reduction in intensity along with red shift in peak 1 by three-dimensional fluorescence spectroscopy; design: scale not given: the % may be the effect or the level left; in short: as §3

T1 sequence (P02768 whole entry): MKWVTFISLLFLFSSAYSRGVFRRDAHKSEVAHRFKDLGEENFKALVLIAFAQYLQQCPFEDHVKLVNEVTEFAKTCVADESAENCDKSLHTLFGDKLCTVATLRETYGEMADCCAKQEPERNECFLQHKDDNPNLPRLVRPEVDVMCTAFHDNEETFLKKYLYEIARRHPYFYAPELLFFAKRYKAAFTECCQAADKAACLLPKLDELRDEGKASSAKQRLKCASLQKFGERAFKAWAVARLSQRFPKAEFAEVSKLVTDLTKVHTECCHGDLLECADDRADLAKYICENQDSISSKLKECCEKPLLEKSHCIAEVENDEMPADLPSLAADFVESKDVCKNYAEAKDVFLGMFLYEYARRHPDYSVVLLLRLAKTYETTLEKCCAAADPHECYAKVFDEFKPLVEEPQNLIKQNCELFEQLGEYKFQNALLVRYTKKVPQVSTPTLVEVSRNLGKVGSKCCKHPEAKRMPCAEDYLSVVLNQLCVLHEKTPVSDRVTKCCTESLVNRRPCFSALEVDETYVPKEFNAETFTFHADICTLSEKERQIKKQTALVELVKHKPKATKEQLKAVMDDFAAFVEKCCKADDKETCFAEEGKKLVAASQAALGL

SMILES	KSV (Albumin [1]) [×10⁴ /M]	Kq (Albumin [2]) [×10¹² /M/s]	Kq (Albumin [3]) [×10¹² /M/s]	deltaG (Albumin [4]) [kcal/mol]	Activity (Albumin [5])	Activity (Albumin [6])	deltaH (Albumin [7]) [kcal/mol]	deltaG (Albumin [8]) [kcal/mol]	KSV (Albumin [9]) [×10⁴ /M]	Kq (Albumin [10]) [×10¹² /M/s]	K (Albumin [11]) [×10⁴ /M]	Activity (Albumin [12]) [%]	K (Albumin [13]) [×10⁴ /M]	KSV (Albumin [14]) [×10⁴ /M]	deltaG (Albumin [15]) [kcal/mol]	K (Albumin [16]) [×10⁴ /M]	Activity (Albumin [17]) [%]
COc1ccc(C(CCc2ccc(O)cc2OC)c2cc(CCC(=O)c3ccc(O)cc3)c(OC)cc2O)cc1 (configuration not stated) [COCHINCHINENIN C]	14.95	12.15	17.69	-7.33	Active	Active	-13.37	-7.232	12.15	14.95	25.32	14	12.32	17.69	-7.431	18.62	–
COc1ccc(CCC(=O)c2ccc(O)cc2)c(OC)c1	7.98	6.24	9.85	-6.986	Active	Active	-7.643	-6.977	6.24	7.98	12.91	–	8.56	9.85	-6.998	9.51	28

Reference: ChEMBL document CHEMBL3407398, “Comparison between loureirin A and cochinchinenin C on the interaction with human serum albumin” (Eur J Med Chem, 2015)
